Env fusion inh = blocks HIV Env-driven cell-cell fusion; HeLa-JRFL Env/CEM21 cell fusion, luciferase; inhibition, % at 12.3 µM; 360,000 compounds, 1.1% hits;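 active = mean replicate inhibition score of at least 50 and every replicate individually at or above 50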;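 also: 0% = plate neutral controls and 100% = maraviroc near 300 nM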
ERp5 block = ERp5 (human) disulfide isomerase inhibition; Q15084; ERp5 insulin aggregation, absorbance 650 nm, 90 min; inhibition, % at 9.99 µM; 350,000 compounds, 0.05% hits;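 active = mean replicate inhibition above about 25%, with every replicate also reaching it, limit read from the data, passing the limit was not always enough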
Target sequence (Q15084 whole entry, looked up): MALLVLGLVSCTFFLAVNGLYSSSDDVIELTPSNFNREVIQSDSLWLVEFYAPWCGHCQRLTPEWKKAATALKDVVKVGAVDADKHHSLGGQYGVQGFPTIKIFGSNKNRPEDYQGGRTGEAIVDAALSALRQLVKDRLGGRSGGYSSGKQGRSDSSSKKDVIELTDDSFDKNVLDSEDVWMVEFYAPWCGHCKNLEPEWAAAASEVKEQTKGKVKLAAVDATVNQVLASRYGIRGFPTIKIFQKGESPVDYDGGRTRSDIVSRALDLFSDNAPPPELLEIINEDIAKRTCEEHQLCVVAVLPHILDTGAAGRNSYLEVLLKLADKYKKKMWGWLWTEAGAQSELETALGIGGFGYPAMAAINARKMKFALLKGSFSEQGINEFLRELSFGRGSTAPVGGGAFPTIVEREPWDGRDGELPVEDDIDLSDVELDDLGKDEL
INS-1E GSIS act = GLuc luminescence reporter in INS-1E cells, primary screen for activators of glucose-dependent secretion of insulin. INS-1E GLuc reporter insulin secretion, 2-3 h. activation, % at 16.6 µM. 370,000 compounds, 0.61% hits. AID 743287;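 active = lowest replicate activation of at least 40%, so every replicate reaches that level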;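 also: 0% = median of neutral control wells and 100% = median of IBMX positive control wells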
PDI inh = PDI (human) enzyme inhibition; inhibition, % at 10 µM; PDI insulin aggregation turbidity, A650, 90 min; 350,000 compounds, 0.052% hits; P07237; AID 588391;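 active = mean inhibition across replicates of 30% or more, whatever share of single replicates reach that level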
FN deposit inh = fibronectin deposition inhibition; AH1F fibroblasts, Alexa488-fibronectin deposition fluorescence, overnight; inhibition, % at 12.6 µM; 350,000 compounds, 0.086% hits; AID 743247;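 active = mean inhibition across replicates of 30% or more, regardless of how many single replicates reach that level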;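 also: positive control wells lacked labelled fibronectin entirely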
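Measured by – fluorescence 485/525 nm · System – AH1F fibroblast monolayer, labelled fibronectin deposition · Amount – 10000 cells per well · Buffer or medium – serum-reduced DMEM (2% serum) · Doses – single dose, pinned · Also added – fluorescent fibronectin at 24 nM final · Schedule – 1 h cell attachment, overnight exposure to compound and label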
The depositor's hits bear a star; i = inactive; ? = inconclusive; / = no result shown; [ ] = another dose, or the depositor's remark. Most compounds without a hit are left out; they make up all but 1.4% or so of the library.

SMILES	Env fusion inh	ERp5 block	INS-1E GSIS act	PDI inh	FN deposit inh
Cc1ccc(S(=O)(=O)N(C)C[C@H]2Oc3ccc(NC(=O)Nc4ccc(C(F)(F)F)cc4)cc3CC(=O)N([C@@H](C)CO)C[C@H]2C)cc1	94.5*[16.7 µM]	2.2	-3.5	/	2.9
O=C(C[C@H]1C/C=C/CC[C@H](Cc2ccc(F)cc2)C(=O)O[C@H](c2ccccc2)CNC1=O)NCCO	?	0.7	-7.6	2.5	0.5
CC(C)C#Cc1ccc([C@@H]2[C@H](C#N)N(C(=O)CN(C)C)[C@H]2CO)cc1	12.3[16.7 µM]	14.8	-4.8	/	-13.5
C[C@H]1CN([C@@H](C)CO)S(=O)(=O)c2ccc(Br)cc2O[C@@H]1CN(C)Cc1ccccc1	29.0[16.7 µM]	0.2	0.4	1.4	2.5
Cc1ccc(S(=O)(=O)N(C)C)cc1NC(=O)COc1ccccc1C(=O)Nc1ccccc1	74.0*	-0.2	3.4	-8.9	1.6
C[C@@H]1CN([C@@H](C)CO)C(=O)c2cc(NC(=O)CCCCCC(=O)Nc3ccccc3N)ccc2O[C@@H]1CN(C)S(C)(=O)=O	/	-10.2	6.6	/	/
CN1C(=O)c2cc(NC(=O)NC3CCCC3)ccc2OC[C@H]2O[C@H](CC(=O)NC3CCC3)CC[C@@H]21	-4.4[16.7 µM]	-7.4	0.9	/	-6.7
Cc1noc(C)c1S(=O)(=O)N(C)C[C@@H]1Oc2ccc(NC(=O)Cc3ccccc3)cc2CC(=O)N([C@H](C)CO)C[C@H]1C	-1.6[16.7 µM]	/	5.3	/	/
CCCCSc1nc2[nH]ncc2c(=O)[nH]1	-36.6	-1.1	68.9*	10.0	-5.5
Cc1ccc(-c2ccc([C@H]3[C@@H](CO)N4C(=O)CN(C(=O)Nc5cccc(F)c5)C[C@@H]34)cc2)cc1	/	-0.4	-31.2	/	/
CC(C)CNS(=O)(=O)c1ccc(CCC(=O)N2CCN(Cc3ccc4c(c3)OCO4)CC2)cc1	78.7*	/	/	-15.9	1.7
CNc1nc(Nc2ccc(Br)cc2)nc(N)c1[N+](=O)[O-]	7.2	/	49.7*	6.1	-2.9
C[C@H](NC(=O)C[C@H]1CC[C@H]2[C@@H](COc3ccc(NC(=O)C4CCOCC4)cc3C(=O)N2C)O1)c1ccccc1	/	3.6	9.1	/	9.5
CC(C)CC#Cc1ccc2c(c1)O[C@H](CN(C)Cc1ccncc1)[C@@H](C)CN([C@@H](C)CO)S2(=O)=O	38.2[16.7 µM]	-13.8	-1.2	/	/
CC(C)(C)C1CCc2c(sc(NC(=O)c3cccs3)c2C(N)=O)C1 (stereo not given)	/	/	44.7*	-13.1	/
COc1ccc2c3c([nH]c2c1)[C@@H](CO)N(C(=O)CC1CC1)CC31CN(C(=O)CC2CC2)C1	/	/	5.1	/	/
N#Cc1ccc(-c2ccc(OCC(O)Cn3nnc4ccccc43)cc2)cc1 (stereo not given)	58.9*	/	/	22.4	-5.8
CCCCCCCCN1C(=O)[C@@H](CC(=O)N2CCN(C(=O)c3ccco3)CC2)C[C@@]2(C(=O)OC)C1=C[C@H](C(C)(C)C)O[C@@H]2C	26.8	-11.1	/	/	-8.1
C[C@H]1CN([C@@H](C)CO)C(=O)c2cc(C3=CCCCC3)cnc2O[C@H]1CN(C)CC1CCOCC1	i	2.9	2.0	/	/
O=C(CCN1CCOCC1)c1ccccc1	/	0.3	105.2*	-6.6	/
CCOc1cc(OCC)nc(S(C)(=O)=O)n1	17.2	/	48.7*	-6.9	5.4
CCC(=O)Nc1ccc2c(c1)C(=O)N(C)[C@H]1CC[C@H](CC(=O)NC3CCCC3)O[C@H]1CO2	56.5*[16.7 µM]	-3.1	-1.4	/	-12.4
O=C(C[C@@H]1C=C[C@@H](NC(=O)Nc2cc(F)ccc2F)[C@H](CO)O1)NCCCN1CCOCC1	-1.7[16.7 µM]	-4.5	6.1	/	4.8
CCCC(=O)Nc1ccc2c(c1)OC[C@@H](C)N(C(=O)CC1CC1)C[C@H](C)[C@@H](OC)CN(C)C2=O	13.0[16.7 µM]	-0.9	12.3	/	1.5
Cc1ccc(NC(=O)c2cc3c(s2)CCC3)cc1S(=O)(=O)N1CCOCC1	58.3*	/	/	1.1	3.0
SMILES	Env fusion inh	ERp5 block	INS-1E GSIS act	PDI inh	FN deposit inh
COc1ccc(NC(=O)Nc2ccc3c(c2)CC(=O)N([C@@H](C)CO)C[C@H](C)[C@H](CN(C)S(=O)(=O)c2cccs2)O3)cc1	75.3*[16.7 µM]	/	-12.6	/	-5.6
C[C@H](CO)N1C[C@H](C)[C@H](CN(C)C(=O)C2CCCCC2)Oc2cc(Br)ccc2S1(=O)=O	55.2*[16.7 µM]	/	-12.3	/	-23.9
Cc1nc2c(OCc3ccc(C(F)(F)F)cc3)cccn2c1N(C)C(=O)CCC1CCCC1	60.7*	6.9	9.9	2.8	-10.3
COC(=O)CSC1=C(C#N)C(c2ccc(Cl)cc2)C(C(=O)OC)C(=O)N1 (stereo not given)	/	/	/	-1.9	/
C[C@H]1CN([C@@H](C)CO)C(=O)c2cc(C#Cc3cccnc3)cnc2O[C@@H]1CN(C)C	-18.1[16.7 µM]	-1.0	29.7	/	4.0
O=C(N/N=C/c1cc(Cl)ccc1O)c1ccc(Br)cc1	3.4	/	41.2*	11.0	4.7
C[C@@H]1CN([C@@H](C)CO)C(=O)c2cccc(NC(=O)c3ccc(-c4nccs4)cc3)c2O[C@H]1CN(C)CC1CC1	57.3*[16.7 µM]	-0.7	-25.1	/	-2.7
CN1C(=O)c2cc(NC(=O)c3ccc(F)cc3)ccc2OC[C@H]2O[C@H](CC(=O)O)CC[C@@H]21	1.3[16.7 µM]	-3.2	-2.4	/	-6.2
Cc1ccc(-c2cn(-c3ccccc3)c3[n+]2CCCS3)cc1	43.0	4.7	-32.9	2.3	-7.5
Cc1ccc(NC(=O)CC2S/C(=N/N=C/c3c[nH]c4ccccc34)NC2=O)cc1 (stereo not given)	-11.0	/	59.9*	13.3	3.4
COCCNC(=O)c1ccccc1NC(=O)c1ccccc1N(C)S(=O)(=O)c1ccc(C)cc1	/	/	-12.1	3.4	/
N#CCSc1nc2ccccc2c(=O)n1C1CCCCC1	8.6	0.4	53.5*	-4.3	8.5
Cc1ccc(-n2nnnc2SCC(=O)Nc2ncc(Cc3ccccc3Cl)s2)cc1	/	/	155.6*	-5.4	/
CCC(C)(C)c1ccc(OCCCC[n+]2ccc(C)cc2)c(C(C)(C)CC)c1	126.9*	/	559.6*	/	1.0
O=C(c1cccc(S(=O)(=O)NCc2ccccc2)c1)N1CCN(c2ccccc2)CC1	15.0	2.6	/	-5.2	-10.9
CCOC(=O)c1cccc(NS(=O)(=O)c2ccc(NC(C)=O)cc2)c1	106.0*	/	/	0.7	/
CO[C@@H]1CC[C@H]2CCOc3ccc(C#N)cc3C(=O)N(C)CCCC(=O)N(C)C[C@H]1O2	18.8[16.7 µM]	-2.7	-5.2	/	-1.7
C[C@H](CO)N1C[C@H](C)[C@@H](CN(C)S(=O)(=O)c2cccs2)Oc2c(NC(=O)Cc3ccccc3)cccc2C1=O	-137.6	-3.2	-14.8	4.3	-6.6
CC(C)c1ccc(NC(=O)C[C@H]2CC[C@H]3[C@@H](COc4ccc(NC(=O)Nc5ccc(F)c(F)c5)cc4C(=O)N3C)O2)cc1	69.5*[16.7 µM]	1.5	/	/	/
C[C@H](CO)N1C[C@H](C)[C@H](CN(C)S(=O)(=O)c2ccc(C#N)cc2)Oc2ncc(/C=C/c3ccccc3)cc2C1=O	74.3*[16.7 µM]	3.7	4.5	/	/
C[C@@H]1CN([C@@H](C)CO)C(=O)c2cccc(NS(=O)(=O)c3ccccc3)c2O[C@H]1CN(C)C(=O)Nc1ccc(F)cc1	/	4.2	2.5	/	/
CCn1c(Cl)c(C=O)s/c1=N\S(=O)(=O)c1ccccc1	-42.8	3.7	58.2*	-3.4	50.1*
COc1ccc(/C=C2/SC(=O)N(NS(=O)(=O)c3ccccc3)C2=S)cc1OC	/	-5.2	48.7*	-0.6	/
CS(=O)(=O)N1C[C@H](O)COC[C@H]2O[C@@H](CC(=O)NC3Cc4ccccc4C3)CC[C@@H]21	1.3[16.7 µM]	2.4	0.9	/	-1.0
CCC(=O)N(C1=C(NC(C)C)C(=O)c2ccccc2C1=O)C(C)C	28.2	0.9	0.7	-1.3	-1.4
CCOc1ccc(NC(=O)[C@@H](NC(=O)OCc2ccccc2)[C@@H](C)CC)cc1	-3.7	/	49.3*	-17.3	2.1
CO[C@H]1CN(C)C(=O)c2cc(NC(=O)Nc3ccccc3F)ccc2OC[C@@H](C)N(C(C)=O)C[C@H]1C	9.0[16.7 µM]	3.3	-15.1	/	8.2
C[C@@H]1CN([C@H](C)CO)C(=O)c2cc(C#Cc3ccc(F)cc3)cnc2O[C@@H]1CN(C)CC1CC1	-2.2[16.7 µM]	-4.3	-15.5	/	9.4

Bioassay records: PubChem, Broad Institute
